In the library only some 2.6% were active in any assay of this set; here they are far more common.
SR-BI HDL uptake: inhibitors of mouse SR-BI mediated HDL lipid uptake; 320,000 tested, 0.96% active; inhibition, % at 12.5 µM; Q61009; ldlA[mSR-BI] CHO cells, DiI-HDL uptake fluorescence, 3 h;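 active means mean replicate inhibition of at least 70% and a set share of replicates each scoring 70 or more; inconclusive means meets just one of the two criteria; inactive means fails both criteria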
Target sequence (Q61009 whole entry, looked up): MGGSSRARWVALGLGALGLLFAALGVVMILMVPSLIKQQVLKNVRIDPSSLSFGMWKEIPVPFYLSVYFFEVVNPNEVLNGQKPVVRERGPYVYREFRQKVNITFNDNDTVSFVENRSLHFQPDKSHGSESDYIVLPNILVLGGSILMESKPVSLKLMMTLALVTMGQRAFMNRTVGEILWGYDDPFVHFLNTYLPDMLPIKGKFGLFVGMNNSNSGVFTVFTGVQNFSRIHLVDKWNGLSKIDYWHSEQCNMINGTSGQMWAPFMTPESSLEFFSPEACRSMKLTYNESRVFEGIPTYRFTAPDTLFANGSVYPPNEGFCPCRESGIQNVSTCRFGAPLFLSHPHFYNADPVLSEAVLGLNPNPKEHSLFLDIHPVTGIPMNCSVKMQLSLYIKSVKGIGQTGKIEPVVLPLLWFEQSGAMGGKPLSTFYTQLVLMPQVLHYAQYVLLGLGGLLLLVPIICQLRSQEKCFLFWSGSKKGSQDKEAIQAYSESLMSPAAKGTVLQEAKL
dFosB activator: activators of mouse delta FosB homodimer; purified delta FosB, TAMRA-CDK5 oligo fluorescence polarization; percent of positive-control signal above neutral wells; activation, % at 25 µM; 340,000 tested, 0.99% active;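 active means mean activation above about 17%, with every replicate also reaching it, limit read from the data, passing the limit was not always enough; inconclusive means only one of the two conditions met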
SR-BI DiI-HDL act: activators of SR-BI mediated HDL lipid uptake; activation, % at 12.5 µM; CHO ldlA[mSR-BI] cells, DiI-HDL uptake fluorescence, 3 h; 100 = double the neutral-control signal; AID 504775; 320,000 tested, 0.096% active;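 active means mean replicate activation of at least 60% and every replicate at or above 60%; inconclusive means mean or all-replicate condition met, but not both; inactive means mean below 60% and not all replicates reaching 60%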
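Material – SR-BI-overexpressing, LDLR-lacking CHO cells · Medium – BSA-supplemented, HEPES-buffered Ham's F12, pH 7.4 · Doses – single concentration · Times – compound with DiI-HDL co-incubation, 3 h at 37 °C · Measured by – bottom-read fluorescence, 550/595 nm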
rRNA inh HTS: inhibitors of bacterial rRNA selective over humanized ribosomes. E. coli WT GFP vs humanized-ribosome RFP mutants, fluorescence, 24 h; active compounds read low; DMSO median 0, no signal -100. GFP signal change (wild-type ribosome), % (test concentration not listed). AID 720706. 350,000 tested, 1.6% active;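 active means significant combined selectivity score with lowered wild-type GFP, culture density cut under 30%, mutant RFP and density less affected; inactive means any of these conditions unmet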
Xi reactivation: activators of X-chromosome reactivation in mouse fibroblasts | XiGFP mouse fibroblasts, % GFP-positive cells imaging, 3 d; cells co-treated with 5-aza-dC sensitizer; scaled so ellipticine positive control = 100% | activation, % at 7.58 µM | 360,000 tested, 0.055% active | AID 743238;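 active means mean normalized replicate activation at least 10% and every replicate at or above 10%; inconclusive means only one of the two criteria met; inactive means mean below 10% and not all replicates reach 10%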
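Material: XiGFP fibroblasts, SV40-immortalized; Buffer or medium: DMEM containing 5-aza-dC; Compound dosing: single point; Times: 3 days compound exposure.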
PvdQ inh: blocks Pseudomonas aeruginosa PvdQ acylase activity; inhibition, % at 10 µM; purified PvdQ acylase, fluorescence plate reader; 340,000 tested, 0.063% active; in the data active means inhibition above about 30%, passing the limit was not always enough; inconclusive means no clear call, values can overlap the other calls
Hits are given with their value; – = inactive; ? = inconclusive; · = no result shown.

SMILES | SR-BI HDL uptake | dFosB activator | SR-BI DiI-HDL act | rRNA inh HTS | Xi reactivation | PvdQ inh
CCn1c2ccccc2c2cc(NC(=O)c3cccc([N+](=O)[O-])c3)ccc21 | 80 | – | – | – | – | –
O=C(CN1c2cccc3cccc(c23)S1(=O)=O)NCCc1ccc(F)cc1 | – | – | – | – | – | –
Cc1ccc(NC(=O)COC(=O)Cc2ccsc2)cc1S(=O)(=O)N(C)C | – | – | – | – | – | –
O=C(C1CCCCC1)N1C[C@H]2[C@@H](c3ccccc31)[C@@H](CO)N2CC1CCOCC1 | · | · | · | – | – | ·
COc1ccc(NC(C)(C)c2nnnn2-c2c(C)cccc2C)cc1 | – | – | – | -25 | – | –
COc1ccc(C(=O)Nc2ccc3ccccc3c2)c(OC)c1 | – | – | – | -27.5 | – | –
CCc1cc(/C(Cc2ccccn2)=N\O)c(O)cc1O | – | – | – | -32.7 | · | –
CC(C)(C=O)C1=CC(=O)c2ccccc2C1=O | – | – | – | – | 17.6 | –
O=C(NCCc1ccccc1)c1ccc2c(c1)S(=O)(=O)c1cc(Cl)ccc1C2=O | – | – | – | – | – | –
Cc1cc(C(=O)Nc2ccc(Cl)cc2)c(C)n1-c1ccccc1 | · | · | · | -40.3 | – | ·
O=C(NCC1CCCO1)C1CCN(C2CCN(Cc3cccs3)CC2)CC1 (configuration not stated) | · | – | · | – | – | –
COCC(C)n1c(C)cc(C(=O)COC(=O)CCc2nc3ccccc3c(=O)[nH]2)c1C (configuration not stated) | – | – | – | – | – | –
C=CCN1[C@@H](CC(C)C)COc2cccc(NCCCN3CCOCC3)c2S1(=O)=O | · | · | · | – | – | ·
COc1ccc(-c2csc(CCn3nc(C)cc3C)n2)cc1 | – | – | – | -21.0 | – | –
Clc1nc(NCCc2ccccc2)c2cn[nH]c2n1 | – | – | – | -30 | – | –
Cc1nnc(N2CCCC(C(=O)NCc3cccc(F)c3)C2)c2nn(-c3ccccc3)c(C)c12 (configuration not stated) | – | – | – | – | – | –
O=C1C=C(/C=C/C2C=CC=CC2)C[C@@H](c2ccc(Cl)cc2)C1 (some centres not stated) | – | – | – | – | – | –
Cc1cc(NC(=O)/C=C/c2cccc(F)c2)n(-c2nc3ccccc3[nH]2)n1 | 95.2 | – | – | – | – | –
COc1cc(OC)cc(C(=O)Nc2cccc(N3CCCC3)c2)c1 | 87 | – | – | – | · | –
NNC(=O)c1cc(C23CC4CC(CC(C4)C2)C3)nc2ccccc12 | 88.8 | – | – | – | – | –
Cc1ccc(NC(=O)CN(C)CC(=O)Nc2ccc(N3CCOCC3)cc2)cc1F | – | – | – | -21.4 | – | –
COc1ccccc1NC(=O)NCc1ccco1 | – | – | – | – | – | –
Cc1cccc(OCC(=O)Nc2nc3ccc([N+](=O)[O-])cc3s2)c1C | – | – | – | · | · | –
COc1cc([N+](=O)[O-])ccc1NC(=O)Nc1ccc2c(c1)OCCO2 | 97.0 | – | – | – | – | –
CN(C(=O)COC(=O)c1ccccc1Nc1ccccc1)c1c(N)n(Cc2ccccc2)c(=O)[nH]c1=O | 72.3 | – | – | – | – | –
O=C(O)c1cccc2c1-c1ccccc1/C2=N\Nc1ccccc1 | – | – | – | -39.5 | – | –
Cc1cc(C)c(NC(=O)CCCOC(=O)C2=COCCO2)c(C)c1 | – | – | – | · | · | –
Oc1c(Br)cc(Br)cc1/C=N/c1nccs1 | – | – | – | – | – | –
N#Cc1c(F)cccc1NCc1cccs1 | – | – | – | · | – | –
COc1ccc(OC)c(NC(=O)C(=O)c2cn(CC(=O)N3CCCC3)c3ccccc23)c1 | 80.5 | – | – | · | – | –
